# Measured values: the M2OR odorant receptor database
# Molecular target: T1, UniProt Q8VF52
# T1 sequence (whole entry): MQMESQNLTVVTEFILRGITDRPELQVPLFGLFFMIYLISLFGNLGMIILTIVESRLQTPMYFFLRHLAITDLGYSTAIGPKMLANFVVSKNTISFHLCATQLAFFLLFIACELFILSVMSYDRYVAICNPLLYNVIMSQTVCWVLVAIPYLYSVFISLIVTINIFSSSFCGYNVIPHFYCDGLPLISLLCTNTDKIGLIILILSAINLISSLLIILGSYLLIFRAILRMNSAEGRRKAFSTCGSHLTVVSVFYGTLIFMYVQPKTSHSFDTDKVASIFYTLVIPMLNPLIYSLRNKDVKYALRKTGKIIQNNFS
# Conditions: stereoisomer not certain
# Procedure, shortened: (§1)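 Each receptor–molecule pair is labelled responsive or non-responsive (inactive) according to whether the original authors judged the measured signal statistically different from baseline. The data were taken from the main text and supplementary material of published papers and checked for typos and inconsistencies. Assay methods differed by source, with transient luciferase assays in mammalian cell lines being common.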
# 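Also: active if original authors judged signal statistically different from baseline.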
row,Structure (SMILES),odorant receptor agonist call
1,O=CC=Cc1ccccc1,inactive
2,Oc1ccccc1Br,inactive
3,O=Cc1ccc2c(c1)OCO2,inactive
4,C=C(C)C1CC=C(C=O)CC1 (stereo not drawn),inactive
5,C=CCc1ccccc1,inactive
6,OCc1ccc2c(c1)OCO2,inactive
7,Cc1ccc(OC(=O)Cc2ccccc2)cc1,inactive
8,CCCCC(Br)C(=O)O (stereo not drawn),inactive
9,O=c1cc(O)c2ccccc2o1,inactive
10,CCCCCCC(Br)C(=O)O (stereo not drawn),inactive
11,CCC1CCC(=O)O1 (stereo not drawn),inactive
12,C=CCOC(=O)Cc1ccccc1,inactive
13,COc1ccc(C=O)cc1,inactive
14,O=Cc1ccccc1,inactive
15,CSSC,inactive
16,CC(C=O)Cc1ccc2c(c1)OCO2 (stereo not drawn),inactive

# Molecular target: T2, UniProt Q8VFG6
# T2 sequence (whole entry): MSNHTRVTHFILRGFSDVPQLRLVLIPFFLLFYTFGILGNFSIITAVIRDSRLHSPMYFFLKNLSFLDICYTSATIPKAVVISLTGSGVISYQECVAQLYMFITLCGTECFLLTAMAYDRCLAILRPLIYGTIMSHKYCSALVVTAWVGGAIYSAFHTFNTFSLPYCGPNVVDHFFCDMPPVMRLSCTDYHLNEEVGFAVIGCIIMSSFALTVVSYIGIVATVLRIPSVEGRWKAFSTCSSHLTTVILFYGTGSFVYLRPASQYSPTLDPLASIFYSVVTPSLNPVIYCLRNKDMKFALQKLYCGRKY
# Conditions: stereoisomer not certain
# Procedure, shortened: as §1
row,Structure (SMILES),odorant receptor agonist call
1,C=CCc1ccccc1,inactive
2,O=c1cc(O)c2ccccc2o1,inactive
3,CCC1CCC(=O)O1 (stereo not drawn),inactive
4,C=CCOC(=O)Cc1ccccc1,active

# Molecular target: T3, UniProt Q8VFM8
# T3 sequence (whole entry): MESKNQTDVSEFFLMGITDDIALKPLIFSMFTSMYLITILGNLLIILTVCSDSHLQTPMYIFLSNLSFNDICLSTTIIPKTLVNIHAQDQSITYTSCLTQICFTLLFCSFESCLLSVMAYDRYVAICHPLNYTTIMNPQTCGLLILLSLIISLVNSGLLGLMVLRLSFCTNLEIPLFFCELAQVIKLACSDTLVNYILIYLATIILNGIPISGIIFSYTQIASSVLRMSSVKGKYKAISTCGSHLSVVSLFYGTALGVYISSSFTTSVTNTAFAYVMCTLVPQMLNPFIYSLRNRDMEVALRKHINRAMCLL
# Conditions: stereoisomer not certain
# Procedure, shortened: as §1
row,Structure (SMILES),odorant receptor agonist call
1,O=CC=Cc1ccccc1,inactive
2,Oc1ccccc1Br,inactive
3,O=Cc1ccc2c(c1)OCO2,inactive
4,C=C(C)C1CC=C(C=O)CC1 (stereo not drawn),inactive
5,OCc1ccc2c(c1)OCO2,inactive
6,Cc1ccc(OC(=O)Cc2ccccc2)cc1,inactive
7,CCCCC(Br)C(=O)O (stereo not drawn),inactive
8,O=c1cc(O)c2ccccc2o1,inactive
9,CCCCCCC(Br)C(=O)O (stereo not drawn),inactive
10,C=CCOC(=O)Cc1ccccc1,inactive
11,COc1ccc(C=O)cc1,inactive
12,O=Cc1ccccc1,inactive
13,CSSC,inactive
14,CC(C=O)Cc1ccc2c(c1)OCO2 (stereo not drawn),inactive

# Molecular target: T4, UniProt Q8VFP5
# T4 sequence (whole entry): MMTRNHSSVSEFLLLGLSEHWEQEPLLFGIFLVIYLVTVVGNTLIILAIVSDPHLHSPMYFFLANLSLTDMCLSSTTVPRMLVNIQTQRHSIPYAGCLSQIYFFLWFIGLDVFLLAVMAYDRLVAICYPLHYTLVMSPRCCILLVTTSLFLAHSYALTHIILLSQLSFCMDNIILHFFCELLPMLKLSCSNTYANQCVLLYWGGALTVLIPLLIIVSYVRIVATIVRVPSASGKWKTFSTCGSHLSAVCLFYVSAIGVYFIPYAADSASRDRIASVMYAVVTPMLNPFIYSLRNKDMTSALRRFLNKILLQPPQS
# Conditions: stereoisomer not certain
# Procedure, shortened: as §1
row,Structure (SMILES),odorant receptor agonist call
1,O=CC=Cc1ccccc1,inactive
2,Oc1ccccc1Br,inactive
3,O=Cc1ccc2c(c1)OCO2,inactive
4,C=C(C)C1CC=C(C=O)CC1 (stereo not drawn),inactive
5,OCc1ccc2c(c1)OCO2,inactive
6,Cc1ccc(OC(=O)Cc2ccccc2)cc1,inactive
7,CCCCC(Br)C(=O)O (stereo not drawn),inactive
8,O=c1cc(O)c2ccccc2o1,inactive
9,CCCCCCC(Br)C(=O)O (stereo not drawn),inactive
10,C=CCOC(=O)Cc1ccccc1,inactive
11,COc1ccc(C=O)cc1,inactive
12,O=Cc1ccccc1,inactive
13,CSSC,inactive
14,CC(C=O)Cc1ccc2c(c1)OCO2 (stereo not drawn),inactive
